Measurements: ChEMBL document CHEMBL3352121, “Modulation of Activity Profiles for Largazole-Based HDAC Inhibitors through Alteration of Prodrug Properties” (ACS Med Chem Lett, 2014)

Tests used:
Histone deacetylase 2 = Histone deacetylase 2 (Homo sapiens, UniProt Q92769); assay: Inhibition of HDAC2 (unknown origin) incubated for 30 mins in presence of BSA and DTT by fluorescence assay
Histone deacetylase 3 = Histone deacetylase 3 (Homo sapiens, UniProt O15379); assay: Inhibition of HDAC3 (unknown origin) incubated for 30 mins in presence of BSA and DTT by fluorescence assay
Method in brief: (§1)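 Purified HDAC isoforms were tested up to a maximum of 1 μM. IC50 values are averages of duplicate experiments. Disulfide compounds were pretreated with DTT to reduce the disulfide bond.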

Histone deacetylase 4 [1] = target: T1, Histone deacetylase 4 (Homo sapiens, UniProt P56524); assay: Inhibition of HDAC4 (unknown origin) incubated for 30 mins in presence of BSA and DTT by fluorescence assay; method in brief: as §1
Histone deacetylase 5 [2] = target: T2, Histone deacetylase 5 (Homo sapiens, UniProt Q9UQL6); assay: Inhibition of HDAC5 (unknown origin) incubated for 30 mins in presence of BSA and DTT by fluorescence assay; method in brief: as §1
Histone deacetylase 7 = target: T3, Histone deacetylase 7 (Homo sapiens, UniProt Q8WUI4); assay: Inhibition of HDAC7 (unknown origin) incubated for 30 mins in presence of BSA and DTT by fluorescence assay; method in brief: as §1
T3 sequence (Q8WUI4 whole entry): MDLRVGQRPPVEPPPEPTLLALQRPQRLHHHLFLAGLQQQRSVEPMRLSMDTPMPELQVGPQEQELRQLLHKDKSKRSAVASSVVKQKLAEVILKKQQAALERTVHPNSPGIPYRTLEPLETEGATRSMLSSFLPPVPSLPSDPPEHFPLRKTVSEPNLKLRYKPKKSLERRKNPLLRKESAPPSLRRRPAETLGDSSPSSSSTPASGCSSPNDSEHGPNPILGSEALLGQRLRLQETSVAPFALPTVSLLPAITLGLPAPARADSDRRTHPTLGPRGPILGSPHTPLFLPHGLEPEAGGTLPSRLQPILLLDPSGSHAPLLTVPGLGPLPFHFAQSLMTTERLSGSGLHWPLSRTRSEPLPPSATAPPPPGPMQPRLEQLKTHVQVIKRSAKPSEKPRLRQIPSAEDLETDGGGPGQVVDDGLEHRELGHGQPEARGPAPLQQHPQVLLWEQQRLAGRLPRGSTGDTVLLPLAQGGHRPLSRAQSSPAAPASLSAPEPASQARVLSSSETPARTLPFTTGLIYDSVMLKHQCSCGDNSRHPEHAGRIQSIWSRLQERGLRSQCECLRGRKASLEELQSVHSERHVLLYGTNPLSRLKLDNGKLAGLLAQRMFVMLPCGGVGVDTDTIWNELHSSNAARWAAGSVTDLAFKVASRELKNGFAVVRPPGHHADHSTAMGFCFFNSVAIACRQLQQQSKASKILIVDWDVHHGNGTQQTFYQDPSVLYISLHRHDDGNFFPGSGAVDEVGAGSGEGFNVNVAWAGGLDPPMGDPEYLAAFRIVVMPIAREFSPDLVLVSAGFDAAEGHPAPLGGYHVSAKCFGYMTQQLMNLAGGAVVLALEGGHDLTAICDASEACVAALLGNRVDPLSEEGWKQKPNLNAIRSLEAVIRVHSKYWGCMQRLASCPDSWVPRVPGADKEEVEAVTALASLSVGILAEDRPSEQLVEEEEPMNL

[3] = target: T4, Polyamine deacetylase HDAC10 (Homo sapiens, UniProt Q969S8); assay: Inhibition of HDAC10 (unknown origin) incubated for 30 mins in presence of BSA and DTT by fluorescence assay; method in brief: as §1
T4 sequence (Q969S8 whole entry): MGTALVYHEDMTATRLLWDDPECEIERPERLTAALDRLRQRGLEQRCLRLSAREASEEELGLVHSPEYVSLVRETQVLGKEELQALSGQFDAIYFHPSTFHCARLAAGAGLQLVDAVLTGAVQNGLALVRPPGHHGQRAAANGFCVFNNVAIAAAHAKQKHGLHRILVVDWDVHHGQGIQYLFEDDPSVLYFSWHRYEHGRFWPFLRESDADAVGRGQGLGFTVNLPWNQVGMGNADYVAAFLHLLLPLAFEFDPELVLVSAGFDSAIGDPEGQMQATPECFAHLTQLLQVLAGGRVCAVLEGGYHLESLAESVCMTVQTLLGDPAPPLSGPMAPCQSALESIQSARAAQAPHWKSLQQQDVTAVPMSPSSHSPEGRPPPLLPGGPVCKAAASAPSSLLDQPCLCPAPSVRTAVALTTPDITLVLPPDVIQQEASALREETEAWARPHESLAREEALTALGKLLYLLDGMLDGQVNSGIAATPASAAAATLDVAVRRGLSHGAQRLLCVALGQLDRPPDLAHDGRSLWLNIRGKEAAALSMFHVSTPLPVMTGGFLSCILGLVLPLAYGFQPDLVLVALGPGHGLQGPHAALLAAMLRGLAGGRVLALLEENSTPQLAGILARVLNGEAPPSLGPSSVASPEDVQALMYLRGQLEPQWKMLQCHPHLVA

[4] = Antiproliferative activity against human HCT116 cells after 48 hrs in presence of DTT by MTT assay; type: functional, cell-based; settings: HCT-116, 48 h
Method in brief: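 Disulfide compounds were pretreated with DTT to reduce the disulfide bond before testing.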

Histone deacetylase 4 [5] = target: T1, Histone deacetylase 4; assay: Inhibition of HDAC4 (unknown origin) at 1 uM incubated for 30 mins in presence of BSA and DTT by fluorescence assay; method in brief: as §1
Histone deacetylase 5 [6] = target: T2, Histone deacetylase 5; assay: Inhibition of HDAC5 (unknown origin) at 1 uM incubated for 30 mins in presence of BSA and DTT by fluorescence assay; method in brief: as §1
[7] = target: T5, Histone deacetylase 7 (Homo sapiens) (UniProt Q8WUI4); assay: Inhibition of HDAC7 (unknown origin) at 1 uM incubated for 30 mins in presence of BSA and DTT by fluorescence assay; method in brief: as §1
T5 sequence (whole entry): T3 sequence (Q8WUI4 whole entry)

[8] = target: Histone deacetylase (Homo sapiens) (UniProt Q13547+O15379+Q9UBN7+Q92769+Q9UQL6+Q8WUI4+Q9BY41+Q96DB2+P56524+Q9UKV0+Q969S8); assay: Inhibition of HDAC in human HCT116 cells assessed as increase in histone H3 (Lys9/14) hyperacetylation after 8 to 24 hrs by immunoblotting method; type: cell-based; settings: HCT-116
Method in brief: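 HCT116 cells were treated across a dose range. Cellular HDAC inhibition was read as histone H3 (Lys9/14) hyperacetylation by immunoblot at 8 and 24 h post-treatment.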

T2 sequence (Q9UQL6 whole entry): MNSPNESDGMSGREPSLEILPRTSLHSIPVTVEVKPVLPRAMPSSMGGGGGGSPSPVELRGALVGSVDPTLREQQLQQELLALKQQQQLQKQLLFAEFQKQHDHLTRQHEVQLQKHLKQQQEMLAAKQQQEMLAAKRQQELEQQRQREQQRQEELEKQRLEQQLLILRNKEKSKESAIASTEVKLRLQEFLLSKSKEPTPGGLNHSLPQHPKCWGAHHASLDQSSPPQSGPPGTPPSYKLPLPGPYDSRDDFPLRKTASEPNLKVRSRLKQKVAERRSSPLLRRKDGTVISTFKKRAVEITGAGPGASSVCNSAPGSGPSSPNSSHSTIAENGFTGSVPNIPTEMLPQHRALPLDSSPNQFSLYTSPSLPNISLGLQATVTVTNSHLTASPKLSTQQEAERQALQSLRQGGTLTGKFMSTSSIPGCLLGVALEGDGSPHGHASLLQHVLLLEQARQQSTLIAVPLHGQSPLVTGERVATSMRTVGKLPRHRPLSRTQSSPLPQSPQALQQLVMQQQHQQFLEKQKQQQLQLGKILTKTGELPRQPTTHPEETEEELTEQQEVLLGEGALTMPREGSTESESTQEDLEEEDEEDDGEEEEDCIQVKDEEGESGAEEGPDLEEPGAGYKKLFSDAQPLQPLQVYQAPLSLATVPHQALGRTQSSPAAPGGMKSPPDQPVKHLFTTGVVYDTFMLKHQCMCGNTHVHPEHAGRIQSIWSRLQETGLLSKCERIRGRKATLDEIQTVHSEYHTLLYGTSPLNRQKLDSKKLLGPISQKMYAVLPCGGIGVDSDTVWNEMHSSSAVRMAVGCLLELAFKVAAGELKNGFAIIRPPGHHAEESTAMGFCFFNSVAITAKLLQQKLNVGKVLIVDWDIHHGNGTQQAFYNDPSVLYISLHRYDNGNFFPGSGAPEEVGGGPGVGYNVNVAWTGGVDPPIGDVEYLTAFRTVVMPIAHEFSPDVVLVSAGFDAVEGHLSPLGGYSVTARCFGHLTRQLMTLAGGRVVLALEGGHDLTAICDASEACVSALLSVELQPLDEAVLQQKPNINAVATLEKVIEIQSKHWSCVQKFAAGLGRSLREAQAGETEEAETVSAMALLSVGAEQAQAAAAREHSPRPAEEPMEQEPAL
T1 sequence (P56524 whole entry): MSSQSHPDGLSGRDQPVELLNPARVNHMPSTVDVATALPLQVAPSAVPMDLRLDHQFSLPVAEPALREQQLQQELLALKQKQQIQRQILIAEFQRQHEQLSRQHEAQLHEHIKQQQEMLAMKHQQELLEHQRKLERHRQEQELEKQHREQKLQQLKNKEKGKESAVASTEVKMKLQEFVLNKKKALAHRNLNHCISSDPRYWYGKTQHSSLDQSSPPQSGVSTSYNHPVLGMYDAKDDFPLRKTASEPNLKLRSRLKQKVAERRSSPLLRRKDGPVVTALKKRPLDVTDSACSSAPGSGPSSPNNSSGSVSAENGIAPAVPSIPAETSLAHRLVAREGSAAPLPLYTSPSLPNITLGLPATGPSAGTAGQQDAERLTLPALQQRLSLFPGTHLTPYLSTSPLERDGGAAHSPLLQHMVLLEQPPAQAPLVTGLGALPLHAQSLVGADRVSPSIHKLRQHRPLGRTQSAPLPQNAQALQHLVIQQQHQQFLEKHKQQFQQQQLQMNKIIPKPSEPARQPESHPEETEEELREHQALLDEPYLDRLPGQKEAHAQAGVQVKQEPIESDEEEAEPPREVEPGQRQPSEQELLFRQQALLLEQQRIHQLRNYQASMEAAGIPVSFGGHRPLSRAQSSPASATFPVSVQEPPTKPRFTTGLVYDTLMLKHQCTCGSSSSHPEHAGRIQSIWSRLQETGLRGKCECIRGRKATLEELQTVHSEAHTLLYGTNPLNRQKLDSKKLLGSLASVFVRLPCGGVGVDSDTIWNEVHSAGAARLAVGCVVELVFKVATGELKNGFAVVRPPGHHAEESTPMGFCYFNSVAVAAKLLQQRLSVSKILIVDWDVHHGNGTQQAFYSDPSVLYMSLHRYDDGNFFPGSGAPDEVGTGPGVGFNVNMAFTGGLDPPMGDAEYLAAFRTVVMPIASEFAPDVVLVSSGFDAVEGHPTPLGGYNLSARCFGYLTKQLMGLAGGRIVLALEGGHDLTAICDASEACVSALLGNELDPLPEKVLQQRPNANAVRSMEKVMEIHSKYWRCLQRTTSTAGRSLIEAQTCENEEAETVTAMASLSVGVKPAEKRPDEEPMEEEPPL
Histone deacetylase 3, sequence (O15379 whole entry, canonical isoform): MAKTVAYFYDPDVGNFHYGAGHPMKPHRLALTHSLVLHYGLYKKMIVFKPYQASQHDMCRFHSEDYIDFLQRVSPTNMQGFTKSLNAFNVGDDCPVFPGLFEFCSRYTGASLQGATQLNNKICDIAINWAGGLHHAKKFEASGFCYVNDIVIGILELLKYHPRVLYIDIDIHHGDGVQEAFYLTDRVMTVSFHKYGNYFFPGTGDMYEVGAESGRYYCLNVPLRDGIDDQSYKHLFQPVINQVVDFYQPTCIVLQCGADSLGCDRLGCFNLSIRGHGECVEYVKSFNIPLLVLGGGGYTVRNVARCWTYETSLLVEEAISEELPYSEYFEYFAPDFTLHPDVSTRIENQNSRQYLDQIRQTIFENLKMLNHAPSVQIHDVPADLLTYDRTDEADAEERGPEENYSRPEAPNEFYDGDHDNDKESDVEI
Histone deacetylase 2, sequence (Q92769 whole entry): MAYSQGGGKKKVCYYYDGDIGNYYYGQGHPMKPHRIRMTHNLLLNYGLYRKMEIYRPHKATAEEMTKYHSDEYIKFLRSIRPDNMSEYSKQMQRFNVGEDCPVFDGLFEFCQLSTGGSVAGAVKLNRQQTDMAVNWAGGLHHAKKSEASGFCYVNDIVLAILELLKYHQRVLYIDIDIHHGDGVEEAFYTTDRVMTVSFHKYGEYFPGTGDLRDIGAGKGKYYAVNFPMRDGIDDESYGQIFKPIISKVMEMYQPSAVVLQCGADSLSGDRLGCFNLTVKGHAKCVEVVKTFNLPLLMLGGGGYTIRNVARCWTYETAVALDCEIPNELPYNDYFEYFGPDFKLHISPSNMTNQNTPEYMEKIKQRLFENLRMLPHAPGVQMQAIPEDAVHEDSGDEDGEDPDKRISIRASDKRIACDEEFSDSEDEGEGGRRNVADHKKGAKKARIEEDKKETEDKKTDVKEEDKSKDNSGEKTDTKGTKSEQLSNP

| IC50 (Histone deacetylase 2) [nM] | IC50 (Histone deacetylase 3) [nM] | IC50 (Histone deacetylase 4 [1]) | IC50 (Histone deacetylase 5 [2]) | IC50 (Histone deacetylase 7) | IC50 [3] [nM] | inhibition (Histone deacetylase 4 [5]) [%] | inhibition (Histone deacetylase 5 [6]) [%] | inhibition [7] [%] | inhibition [8] | Compound | IC50 [4] [nM] |
| --- | --- | --- | --- | --- | --- | --- | --- | --- | --- | --- | --- |
| 0.9 | 0.6 | Not Active | Not Active | Not Active | 0.5 | < 20 | < 20 | < 20 | Dose-dependent effect | CC(C)[C@@H]1NC(=O)[C@]2(C)CSC(=N2)c2csc(n2)CNC(=O)C[C@@H](/C=C/CCSSC[C@H](NC(=O)OC(C)(C)C)C(=O)OC(C)(C)C)OC1=O | 13 |
| 0.5 | 0.3 | Not Active | Not Active | Not Active | 0.2 | < 20 | < 20 | < 20 | Dose-dependent effect | CC(C)[C@@H]1NC(=O)[C@]2(C)CSC(=N2)c2csc(n2)CNC(=O)C[C@@H](/C=C/CCSSCC/C=C/[C@@H]2CC(=O)NCc3nc(cs3)C3=N[C@@](C)(CS3)C(=O)N[C@@H](C(C)C)C(=O)O2)OC1=O | 12 |
